The structures appear in SMILES notation.

The subject of this test is OVA-sensitised Brown Norway rat. Kind of test: OVA-sensitised and challenged Brown Norway rat allergy model. In kind it is in vivo. Particulars: 1 mg/kg intratracheal, 24 h before and 24 h after OVA challenge. The method, boiled down:
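In OVA-sensitised Brown Norway rats, the test compound was given intratracheally 24 h before and 24 h after OVA challenge (5 sensitised-only, 9 dosed per point; or groups of eight). Alternatively, from 14 days post-sensitisation, rats received 1 mg/kg weekly for eight doses (10 per point), then aerosolised OVA 26 days later. BAL eosinophils and IL-13 were measured 48 h post-challenge. Results were given as mean±SEM; Mann-Whitney U test versus vehicle-dosed OVA controls.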

Turning to `CCCC1O[C@@H]2C[C@H]3[C@@H]4CCC5=CC(=O)C=C[C@]5(C)[C@H]4[C@@H](O)C[C@]3(C)[C@]2(C(=O)CO)O1` (stereo partly shown) [budesonide], the “efficacy of acute dosing (BAL eosinophils, IL-13)” value is recorded as “demonstrated efficacy”.

The values are drawn from publication PMC4769423 (BMJ Open Respiratory Research, 2016).
